Results published in ChEMBL document CHEMBL4715860 (J Med Chem, 2020).
Activity calls are given as the source filed them. The rule behind the calls is not given here.

Experiments:
[1] = Cmax in C57BL/6J mouse plasma at 25 mg/kg, po administered as single dose by mass spectrometry based UHPLC analysis; format: ADME, organism-based; parameters: route oral, dose 25 mg/kg
Summary of the method: (§1)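 One oral dose of 25 mg/kg to female C57BL/6J mice. Plasma and brain concentrations followed over time, n = 3 per time point (mean).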

[2] = Elimination half life in C57BL/6J mouse brain at 25 mg/kg, po administered as single dose by mass spectrometry based UHPLC analysis; format: ADME, organism-based; conditions: read-out: beta t1/2 (converted); summary of the method: as §1
[3] = Cmax in C57BL/6J mouse brain at 25 mg/kg, po administered as single dose by mass spectrometry based UHPLC analysis; format: ADME, organism-based; parameters: route oral, dose 25 mg/kg; summary of the method: as §1
[4] = Tmax in C57BL/6J mouse brain at 25 mg/kg, po administered as single dose by mass spectrometry based UHPLC analysis; format: ADME, organism-based
Summary of the method: (§2)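 Female C57BL/6J mice given a single oral dose of 25 mg/kg. Plasma and brain levels followed over time (n = 3 per time point, mean). Tmax is the time of maximal concentration.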

[5] = AUC (0 to 8 hrs) in C57BL/6J mouse plasma at 25 mg/kg, po administered as single dose by mass spectrometry based UHPLC analysis; format: ADME, organism-based; parameters: time < 8 hr, route oral, dose 25 mg/kg; summary of the method: as §1
[6] = Elimination half life in C57BL/6J mouse plasma at 25 mg/kg, po administered as single dose by mass spectrometry based UHPLC analysis; format: ADME, organism-based; conditions: read-out: beta t1/2 (converted); summary of the method: as §1
Mus musculus [7] = experiment: In vivo inhibition of PI3Kalpha C57BL/6J mouse assessed as increase in plasma insulin concentration at 25 mg/kg, po measured after 8 hrs by ELISA; format: functional, organism-based
Summary of the method: (§3)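 Female C57BL/6J mice given one oral dose (25 mg/kg); plasma insulin and glucose monitored over time, mean ± SEM.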

[8] = Clearance in C57BL/6J mouse plasma at 25 mg/kg, po administered as single dose by mass spectrometry based UHPLC analysis; format: ADME, organism-based; summary of the method: as §1
[9] = Tmax in C57BL/6J mouse plasma at 25 mg/kg, po administered as single dose by mass spectrometry based UHPLC analysis; format: ADME, organism-based; summary of the method: as §2
Mus musculus [10] = experiment: In vivo inhibition of PI3Kalpha in C57BL/6J mouse assessed as increase in plasma glucose concentration at 25 mg/kg, po measured after 8 hrs by glucoseoxidase-peroxide coupled colorimetric assay; format: functional, organism-based; summary of the method: as §3
[11] = AUC (0 to 8 hrs) in C57BL/6J mouse brain at 25 mg/kg, po administered as single dose by mass spectrometry based UHPLC analysis; format: ADME, organism-based; parameters: time < 8 hr, route oral, dose 25 mg/kg; summary of the method: as §1
[12] = Metabolic stability in Beagle dog hepatocytes assessed as half-life at 5 uM incubated for 3 hrs by LC-MS analysis; format: ADME, cell-based, Canis lupus familiaris, Hepatocyte
Summary of the method: (§4)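 Cryopreserved primary hepatocytes in suspension from CD-1 mouse, Sprague-Dawley rat, Beagle dog and human. Compound at 5 μM final (from 10 mM DMSO stock). Samples taken at 0, 15, 60, 90 and 180 min and quenched with ACN plus internal standard. Parent quantified by LC-MS. Hepatocyte-free medium incubations served as negative control; 7-ethoxycoumarin as positive control. Duplicate; CLint per 10^6 cells and t1/2.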

[13] = Metabolic stability in CD1 mouse hepatocytes assessed as half-life at 5 uM incubated for 3 hrs by LC-MS analysis; format: ADME, cell-based, Hepatocyte; summary of the method: as §4
[14] = Metabolic stability in human hepatocytes assessed as half-life at 5 uM incubated for 3 hrs by LC-MS analysis; format: ADME, cell-based, Hepatocyte
Summary of the method: as §4, with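 “stock).” for “stock). Samples taken at 0, 15, 60, 90 and 180 min and quenched with ACN plus internal standard.”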

[15] = Metabolic stability in Sprague-Dawley rat hepatocytes assessed as half-life at 5 uM incubated for 3 hrs by LC-MS analysis; format: ADME, cell-based, Hepatocyte; summary of the method: as §4

With `CNC(=O)c1cccc(-c2ccc3c(N4CCOC[C@@H]4C)nc(N4CCOC[C@@H]4C)nc3n2)c1` [VISTUSERTIB] the Cmax [1] was 7190 ng/mL, the half-life [2] was 516 min and the Cmax [3] was 286 ng/mL. For the same compound, the Tmax [4] was 30 min, the AUC(0-t) at 8 h [5] was 33700 ng·h/mL and the half-life [6] was 450 min. For the same compound, the inhibition (Mus musculus [7]) was “inactive”, the CL/F [8] was 11 mL/min/kg and the Tmax [9] was 30 min. For the same compound, the inhibition (Mus musculus [10]) was “inactive” and the AUC(0-t) at 8 h [11] was 1340 ng·h/mL.

In the case of `CCOc1ccc2ccc(=O)oc2c1`, the half-life at 5 µM [12] is reported as 14 min, the half-life at 5 µM [13] is reported as 21 min and the half-life at 5 µM [14] is reported as 31 min. The half-life at 5 µM [15] was 55 min.
